# PMC7825188 (CPT: Pharmacometrics & Systems Pharmacology, 2020)
# Read-outs that look alike come from different tables or passages of the source.
# Tests used:
# [1] = assay type: in vivo, human; settings: MBCT102
# In short: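 Healthy men (18–65 y, BMI 18–30, nonsmokers) completed two periods ≥14 days apart. Period 1 was a single oral 14 mg dose (2 × 7 mg capsules). In period 2, azithromycin 500 mg was given daily on days −1 to 2, with acumapimod on day 1. Plasma (K2EDTA) was sampled predose to 168 h, plus 336 h in period 2, and assayed by LC-MS/MS (1.0–1,000 ng/mL). Noncompartmental Cmax and AUCs were ln-transformed and analysed by ANOVA, giving GMR with 90% CI.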
# [2] = assay type: in vivo, human; settings: MBCT103
# In short: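 Healthy men received period 1 as in the azithromycin study (single 14 mg oral dose). In period 2, itraconazole oral solution 200 mg was given once daily on days 1–14, with a single acumapimod dose on day 7, 2 h post-itraconazole. Washout was ≥16 days. Plasma was sampled predose to 192 h and assayed by LC-MS/MS. Noncompartmental Cmax and AUCs were ln-transformed and analysed by ANOVA, giving GMR with 90% CI.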
# [3] = Study MBCT102: safety and tolerability; assay type: in vivo, human
# In short: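 AEs and SAEs were recorded from check-in on day −1 until the post-study physical examination (day 15). TEAEs were AEs that were new after treatment or worsened in intensity or frequency. Intensity was graded mild, moderate or severe.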
# [4] = Study MBCT103: safety and tolerability; assay type: in vivo, human
# In short: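 AEs and SAEs were recorded from check-in on day −1 until a follow-up call 14 days after the last acumapimod dose. TEAEs were AEs that were new after treatment or worsened in intensity or frequency. Intensity was graded mild, moderate or severe. The safety set comprised all subjects receiving ≥1 acumapimod dose.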
# Human mass balance study = assay type: in vivo; settings: assigned to biliary clearance (Model 1) or unabsorbed drug (Model 2)
# P‐glycoprotein (P‐gp) = P‐glycoprotein (P‐gp) (Homo sapiens, UniProt P08183); assay: P-gp substrate status of acumapimod; assay type: in vitro ADME
# CYP3A4 = CYP3A4 (Homo sapiens, UniProt P08684); assay: In vitro CYP phenotyping of acumapimod; assay type: in vitro ADME; settings: both models; based on in vitro phenotyping data
# [5] = acumapimod + azithromycin relative to acumapimod alone
# [6] = azithromycin, upper 90% CI of GMR
# [7] = with azithromycin vs. acumapimod alone
# [8] = acumapimod + itraconazole vs. acumapimod alone
# [9] = itraconazole, upper 90% CI of GMR
# [10] = with itraconazole relative to acumapimod alone
# Chain of P‐glycoprotein (P‐gp) (P08183 whole entry): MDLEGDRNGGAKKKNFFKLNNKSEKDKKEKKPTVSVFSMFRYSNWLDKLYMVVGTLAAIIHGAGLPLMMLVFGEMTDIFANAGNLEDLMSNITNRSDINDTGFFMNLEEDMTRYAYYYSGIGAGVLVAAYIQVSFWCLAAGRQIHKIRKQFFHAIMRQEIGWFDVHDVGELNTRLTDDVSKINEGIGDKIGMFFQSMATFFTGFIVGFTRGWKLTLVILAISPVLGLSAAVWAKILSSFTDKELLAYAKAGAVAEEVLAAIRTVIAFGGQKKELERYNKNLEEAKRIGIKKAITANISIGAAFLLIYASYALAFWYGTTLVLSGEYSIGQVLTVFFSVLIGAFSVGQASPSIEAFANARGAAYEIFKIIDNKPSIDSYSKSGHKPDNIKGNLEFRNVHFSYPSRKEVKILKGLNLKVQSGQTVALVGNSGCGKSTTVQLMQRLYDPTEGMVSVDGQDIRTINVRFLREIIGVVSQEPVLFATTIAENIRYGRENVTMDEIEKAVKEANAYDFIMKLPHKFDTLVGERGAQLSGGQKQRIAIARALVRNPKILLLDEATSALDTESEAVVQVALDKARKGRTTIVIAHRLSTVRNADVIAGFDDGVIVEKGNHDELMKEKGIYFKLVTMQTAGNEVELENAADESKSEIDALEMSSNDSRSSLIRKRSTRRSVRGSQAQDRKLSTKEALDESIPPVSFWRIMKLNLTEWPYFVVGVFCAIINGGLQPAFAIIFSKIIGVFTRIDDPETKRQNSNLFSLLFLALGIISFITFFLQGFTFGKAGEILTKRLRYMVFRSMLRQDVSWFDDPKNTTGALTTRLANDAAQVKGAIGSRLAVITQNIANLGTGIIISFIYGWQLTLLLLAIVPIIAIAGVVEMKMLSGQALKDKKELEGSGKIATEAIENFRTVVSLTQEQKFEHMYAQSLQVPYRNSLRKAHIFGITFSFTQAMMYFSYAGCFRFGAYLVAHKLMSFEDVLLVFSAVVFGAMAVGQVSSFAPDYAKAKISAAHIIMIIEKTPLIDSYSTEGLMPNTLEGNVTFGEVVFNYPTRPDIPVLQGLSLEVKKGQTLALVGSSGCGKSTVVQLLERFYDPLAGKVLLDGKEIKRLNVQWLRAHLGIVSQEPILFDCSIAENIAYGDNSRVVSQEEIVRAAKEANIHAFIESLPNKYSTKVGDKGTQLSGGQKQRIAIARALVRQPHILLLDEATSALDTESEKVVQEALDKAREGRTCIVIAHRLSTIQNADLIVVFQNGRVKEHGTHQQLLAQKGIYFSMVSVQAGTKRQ
# Chain of CYP3A4 (P08684 whole entry): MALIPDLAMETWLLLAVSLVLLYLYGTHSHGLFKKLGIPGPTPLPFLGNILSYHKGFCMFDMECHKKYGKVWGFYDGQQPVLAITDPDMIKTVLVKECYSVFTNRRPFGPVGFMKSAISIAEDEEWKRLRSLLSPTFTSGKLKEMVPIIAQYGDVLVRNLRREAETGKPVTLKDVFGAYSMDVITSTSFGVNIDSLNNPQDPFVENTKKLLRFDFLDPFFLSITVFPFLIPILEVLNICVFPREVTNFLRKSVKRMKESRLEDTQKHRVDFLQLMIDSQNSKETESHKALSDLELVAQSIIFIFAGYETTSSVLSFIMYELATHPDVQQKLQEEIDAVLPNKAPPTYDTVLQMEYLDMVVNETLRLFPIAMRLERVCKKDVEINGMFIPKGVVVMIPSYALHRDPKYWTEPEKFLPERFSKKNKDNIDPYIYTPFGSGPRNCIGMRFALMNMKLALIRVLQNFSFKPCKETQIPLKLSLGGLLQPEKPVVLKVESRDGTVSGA
compound,measurement,setting,value
Cc1ccc(C(=O)NC2CC2)cc1-n1ncc(C(=O)c2cccc(C#N)c2)c1N [acumapimod],AUC0–t ratio (adjusted GMR),[1]; [5],105.65%
same,AUC0–∞ ratio (adjusted GMR),[1]; [5],104.32%
same,Cmax ratio (adjusted GMR),[1]; [5],106.34%
same,"upper limit of the interaction, AUC0–t",[1]; [6],112%
same,"upper limit of the interaction, AUC0–∞",[1]; [6],110%
same,"upper limit of the interaction, Cmax",[1]; [6],115%
same,increase of geometric mean AUC0–∞,[1]; [7],4.3%
same,increase of geometric mean Cmax,[1]; [7],6.3%
same,AUC0–t ratio (adjusted GMR),[2]; [8],110.09%
same,AUC0–∞ ratio (adjusted GMR),[2]; [8],110.22%
same,Cmax ratio (adjusted GMR),[2]; [8],99.44%
same,"upper limit of interaction, AUC0–t",[2]; [9],120%
same,"upper limit of interaction, AUC0–∞",[2]; [9],120%
same,"upper limit of interaction, Cmax",[2]; [9],109%
same,change in Cmax,[2]; [10],no change
same,increase of geometric mean AUC0–t,[2]; [10],10%
same,increase of geometric mean AUC0–∞,[2]; [10],10%
same,SAEs or deaths,[3],No SAEs or deaths were reported
same,"safety laboratory, vital signs, electrocardiogram, physical examination",[3],No clinically relevant findings
same,subjects reporting TEAEs,"[3]; 8 of 16 subjects, both periods",50%
same,"number of TEAEs, overall","[3]; 16 subjects, both periods",Fifteen
same,number of TEAEs,[3]; acumapimod alone (period 1),7
same,number of TEAEs,[3]; acumapimod with azithromycin (period 2),8
same,intensity of TEAEs,[3]; all TEAEs,mild or moderate
same,TEAE considered likely related to acumapimod,"[3]; one TEAE, first exposure (acumapimod alone)",acneiform rash
same,"deaths, SAEs, severe TEAEs",[4],"No deaths, SAEs, or severe TEAEs were reported"
same,treatment-related TEAEs,[4],No TEAEs were judged to be treatment related
same,"vital signs, electrocardiogram, laboratory parameters",[4],No safety concerns were raised
same,subjects reporting TEAEs,"[4]; 6 of 16 subjects, both periods",37.5%
same,"number of TEAEs, overall","[4]; 16 subjects, both periods",10
same,number of TEAEs,[4]; acumapimod and itraconazole (period 2),8
same,liver function tests and central nervous system AEs,[4]; co‐administration of acumapimod and itraconazole,no clinically meaningful changes
same,dose recovered in the feces,Human mass balance study,33.9%
same,P-gp substrate status,P‐glycoprotein (P‐gp),substrate of P‐glycoprotein (P‐gp)
same,share of CYP‐mediated metabolism assigned to CYP3A4,CYP3A4,97.8%
